Source: PubChem BioAssay (several laboratories)
Lipid droplet = hepatic lipid droplet formation modulation; AML12 mouse hepatocytes, oleate lipid droplets, BODIPY imaging; inhibition, % at 6.5 µM; 0.4% of 240,000 active;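 active means lipid droplet intensity inhibited by at least 50%, with more than 500 cells counted; inconclusive means wells with under 300 cells, treated as cytotoxic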
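material = mouse AML12 hepatocyte cell line, fixed after treatment | also added = 100 µM oleic acid challenge | doses = compound at 6.5 µM only | schedule = overnight exposure | technique = Image-based BODIPY and DAPI two-channel analysis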
Yeast superoxide = lowers age-related superoxide in aged yeast cells; S. cerevisiae aged cells, superoxide DHE fluorescence; stronger effect = lower value; 0.18% of 330,000 active; superoxide response (% of plate mean), % at 10 µM; AID 2690;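 active means superoxide response under a set limit, about three screen SD below normal, cut at about 65% in these data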;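 further: yeast aged for seven days with compound at 30 °C before DHE staining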
SR-BI HDL uptake = mouse SR-BI HDL lipid transfer inhibition; Q61009; ldlA[mSR-BI] CHO cells, DiI-HDL uptake fluorescence, 3 h; inhibition, % at 12.5 µM; 0.96% of 320,000 active;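 active means mean replicate inhibition of at least 70% and a set share of replicates each scoring 70 or more; inconclusive means meets just one of the two criteria; inactive means fails both criteria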
Target sequence (Q61009 whole entry, looked up): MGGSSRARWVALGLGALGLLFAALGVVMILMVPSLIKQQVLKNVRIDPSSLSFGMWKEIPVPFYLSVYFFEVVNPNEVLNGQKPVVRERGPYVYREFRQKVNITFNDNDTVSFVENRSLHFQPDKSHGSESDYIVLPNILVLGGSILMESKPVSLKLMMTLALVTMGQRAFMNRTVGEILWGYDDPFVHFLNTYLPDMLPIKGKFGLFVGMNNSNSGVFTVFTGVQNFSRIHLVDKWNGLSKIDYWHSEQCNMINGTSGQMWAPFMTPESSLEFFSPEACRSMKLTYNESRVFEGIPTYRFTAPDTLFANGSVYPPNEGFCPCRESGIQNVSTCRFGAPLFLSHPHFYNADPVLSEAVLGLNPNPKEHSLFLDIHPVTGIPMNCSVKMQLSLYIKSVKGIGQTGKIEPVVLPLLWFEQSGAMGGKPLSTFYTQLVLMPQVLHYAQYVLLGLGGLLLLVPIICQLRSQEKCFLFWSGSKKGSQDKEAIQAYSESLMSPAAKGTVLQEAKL
AHR activator = human AHR activation | AHR-responsive luciferase reporter cells, luminescence | activation, % at 5 µM | AID 2796 | 2.5% of 320,000 active | P35869; in the data active means activation above about 47%
SMARCA2 activ = increases SMARCA2 function in MMTV reporter cells; MG213 cells, MMTV-luciferase reporter, dexamethasone, overnight; activation, % at 9.1 µM; 1% of 370,000 active; in the data active means activation above about 7.8%
SR-BI DiI-HDL act = activators of SR-BI mediated HDL lipid uptake. CHO ldlA[mSR-BI] cells, DiI-HDL uptake fluorescence, 3 h; 100 = double the neutral-control signal. activation, % at 12.5 µM. 0.096% of 320,000 active. AID 504775;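 active means mean replicate activation of at least 60% and every replicate at or above 60%; inconclusive means mean or all-replicate condition met, but not both; inactive means mean below 60% and not all replicates reaching 60%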
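Assay system: CHO ldlA[mSR-BI] cells, LDL receptor-null, SR-BI overexpressing; medium: Ham's F12 with 0.5% BSA, HEPES 25 mM, pH 7.4; also added: DiI-HDL 10 µg/mL; timing: 3 h uptake period with compound, 37 °C; signal: DiI fluorescence, bottom read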
A number is an active result; 0 = inactive; ? = inconclusive; - = no result given. Only some compounds are listed: those with a hit (about 4.3% of all), similar ones and a draw of the others.

SMILES	Lipid droplet	Yeast superoxide	SR-BI HDL uptake	AHR activator	SMARCA2 activ	SR-BI DiI-HDL act
CCN=C1NC(c2ccc(C(F)(F)F)cc2)C(C(=O)OC)=C(C)N1Cc1ccccc1C(F)(F)F (configuration not stated)	-	-	-	-	0	-
CC(C)C(=O)Nc1nc(-c2ccccc2)ns1	0	0	0	0	0	0
Fc1ccc(Nc2nc(N3CCOCC3)nc(N3CCOCC3)n2)cc1	0	0	0	0	0	0
COc1cc(C2=NC(CO)(CO)CO2)cc(OC)c1OC	0	0	0	0	0	448.4
C=CCNC(=O)/C(C#N)=C\c1cc(Cl)c(OCC)c(OC)c1	0	63	0	0	0	0
O=C(Nc1cccnc1)Nc1cccc([N+](=O)[O-])c1	0	0	0	77	0	0
Cc1ccc(OCCCn2ccnc2)cc1C	0	0	0	0	0	0
COc1cc(C(=O)Oc2ccccc2/C=N/NC(=O)c2ccc(Cl)cc2Cl)cc(OC)c1OC	0	0	82	59	0	0
CCN(CC)C(=O)Cn1cc(C(=O)C(=O)Nc2ccc3c(c2)OCCO3)c2ccccc21	0	0	77.0	0	0	0
Cc1nc(NC(=O)CSc2nc3cccnc3n2C2CCCCC2)sc1C	-	0	0	0	0	0
C=CCN(CC#Cc1ccccc1)Cc1ccc(OC)cc1	-	-	-	-	0	-
CCCC(=O)Nc1ccc(Cl)c(NC(=S)NC(=O)c2ccco2)c1	0	0	0	53	0	0
C[C@@H]1ON(C)[C@H]2C[C@H]3c4cc(Br)ccc4CCN3C[C@@H]12	-	-	-	-	0	-
Cc1ccccc1NC(=O)[C@H]1CC(=O)O[C@@H]1c1ccccc1	-	-	-	-	0	-
O=C1c2ccccc2-c2c1c1ccccc1c(=O)n2-c1ccccc1	-	-	0	-	0	0
O=C1C(Cl)=C(NCCCN2CCOCC2)C(=O)N1CCc1ccccc1	0	0	0	0	0	0
CC1CCc2c(sc(NC(=O)COC(=O)c3ccccc3NCc3ccco3)c2C#N)C1 (configuration not stated)	0	0	0	0	0	0
Cc1ccc2ncccc2c1	-	0	0	0	0	0
COCCNc1nc(SCC(=O)N2CCN(c3ccccc3OC)CC2)nc2ccccc12	-	0	72	0	0	0
O=C(NCCCN1CCc2ccccc2C1)Nc1ccc(Br)cc1	0	0	0	61	0	0
O=C(C[n+]1ccc2ccccc2c1)Nc1cc(C(F)(F)F)ccc1Cl	0	58.6	0	0	0	0
Cc1ccc(-c2cc(C(=O)NN=Cc3cccc4ccccc34)[nH]n2)cc1C	-	-	-	-	0	-
COC(=O)[C@]12C[C@H](CC(=O)NCCCCc3ccccc3)C(=O)N(CCC3=CCCCC3)C1=C[C@H](C1CCCC1)O[C@@H]2C	-	-	-	-	0	-
COc1ccc(OC)c(C(=O)Nc2c(O)ccc3ccccc23)c1	-	0	?	0	0	0
O=C(NCc1ccccc1)[C@@H]1CCCN1C(=O)[C@H]1CCCN1C(=O)N1CCCCC1	-	-	-	-	0	-
SMILES	Lipid droplet	Yeast superoxide	SR-BI HDL uptake	AHR activator	SMARCA2 activ	SR-BI DiI-HDL act
CC(C)C(=O)N1CCC(Oc2cccnc2)CC1	-	-	-	-	0	-
O=C(Nc1cccc([N+](=O)[O-])c1)c1[nH]ncc1Cl	0	0	0	75	0	0
CCOC(=O)N(C)C[C@H]1OCc2cnnn2CCCC(=O)N([C@H](C)CO)C[C@@H]1C	-	-	-	-	0	-
COc1ccccc1C(=O)Nc1cccc(-c2cn3ccsc3n2)c1	0	-	-	-	0	-
O=[N+]([O-])c1ccc(-c2nc(NCc3ccccc3)c3ccccc3n2)cc1	0	0	0	0	0	0
O=C(CCc1ccccc1)N[C@H]1[C@@H](OC(=O)C2CC2)CCC[C@@]12C(=O)N(Cc1ccccc1)c1ccccc12	-	-	-	-	0	-
CC(COc1ccccc1)CN1CCC(C(O)(c2ccccc2)c2ccccc2)CC1 (configuration not stated)	-	-	-	-	0	-
O=[N+]([O-])c1cccc(C=NNc2ccccc2)c1	-	-	0	-	0	0
NCCCn1c(C(=O)c2cc(Cl)c(N)c(Cl)c2)c2ccccc2[n+]1[O-]	-	0	0	72.3	0	0
CC(C)=N/N=C(/c1ccc([N+](=O)[O-])cc1)C12CN3CN(CN(C3)C1)C2	0	0	0	0	0	0
Clc1ccc(/C=N/Nc2ncnc3ccccc23)cc1Cl	-	0	0	58	0	0
N/C(=N\OC(=O)c1ccccc1Cl)c1ccc(Cl)cc1	0	0	0	57	0	0
CC(=O)Oc1ccc(C(=O)Nc2cccc(C(=O)c3ccc(C)c(C)c3)c2)cc1	-	0	84	0	0	0
O=C1CC(SC(=Nc2ccccc2)Nc2ccccc2)C(=O)N1c1cccc2ccccc12 (configuration not stated)	-	0	93	0	0	0
COc1ccc2nc(NC(=O)C3CCCN(S(=O)(=O)c4cccs4)C3)sc2c1 (configuration not stated)	0	0	0	71.4	0	0
COc1ccc(OC)c(C2CC(=O)c3c([nH]c(C(=O)OCC4CCCO4)c3C)C2)c1 (configuration not stated)	0	0	0	0	0	0
CCOC(=O)c1c(C)n(C)c2ccc(OCC(N)=O)cc12	0	0	0	69.8	0	0
Cc1cc(C)c2sc(N(CCCN(C)C)C(=O)c3ccc(S(=O)(=O)N4CCc5ccccc5C4)cc3)nc2c1	-	0	0	0	-	0
Cc1csc2ncc(C(=O)Nc3ccccc3F)c(=O)n12	0	0	0	60	0	0
Cc1cc(NC(=O)c2cccc(Br)c2)n[nH]1	-	0	0	72.7	0	0
CCCN1C(=O)c2n[nH]c(C)c2C1c1ccc(Br)cc1 (configuration not stated)	-	-	-	-	0	-
CCC(C)c1ccc(NC(=O)Nc2cccnc2)cc1 (configuration not stated)	0	0	0	79	0	0
O=C(Nc1ccc2c(c1)OCO2)c1cncc(Br)c1	-	0	0	92.7	0	0
O=C(Nc1ccc(Cl)cc1)Nc1ccccc1Sc1ncc([N+](=O)[O-])s1	0	0	0	66	0	0
COC(=O)C[C@H]1CC[C@H]2[C@H](COc3ccc(NS(=O)(=O)c4cccc(OC)c4)cc3C(=O)N2C)O1	-	-	-	-	0	-
SMILES	Lipid droplet	Yeast superoxide	SR-BI HDL uptake	AHR activator	SMARCA2 activ	SR-BI DiI-HDL act
Cc1onc(-c2ccccc2Cl)c1C(=O)Nc1sc2c(c1C(N)=O)CCC(C)C2 (configuration not stated)	0	0	73.5	0	0	0
COCCNC(=O)c1cc2ncc(Br)cn2n1	0	0	0	0	0	0
CCCCn1c(O)c(N=Nc2ccccc2O)c2ccccc21	-	0	0	59.7	0	0
C[C@@H]1CN(S(=O)(=O)C(C)(C)C)[C@H](CCO)/C1=C\CCO	-	-	-	-	0	-
CN(c1cccc(NC(=O)CN(c2ccc(F)cc2)S(C)(=O)=O)c1)S(C)(=O)=O	0	0	0	0	0	0
O=C(N/N=C/c1ccccn1)c1ccc(NC(=O)c2cccc([N+](=O)[O-])c2)cc1	0	0	82	0	0	0
